Legend:
Escherichia coli [1] = assay: Antibacterial activity against fluoroquinolone resistant Escherichia coli SKM18 by CLSI M100-S17 protocol based method; assay type: functional
Escherichia coli [2] = assay: Antibacterial activity against wild type Escherichia coli ATCC 25922 by CLSI M100-S17 protocol based method; assay type: functional
Escherichia coli [3] = assay: Antibacterial activity against quinolone resistance Escherichia coli isolate ELZ4251 harboring gyrA/parC mutant by CLSI M100-S17 protocol based method; assay type: functional
Acinetobacter baumannii [4] = assay: Antibacterial activity against wild type Acinetobacter baumannii ATCC BAA-747 by CLSI M100-S17 protocol based method; assay type: functional
Acinetobacter baumannii [5] = assay: Antibacterial activity against fluoroquinolone resistant Acinetobacter baumannii isolate MMX2240 by CLSI M100-S17 protocol based method; assay type: functional
Klebsiella pneumoniae = assay: Antibacterial activity against wild type Klebsiella pneumoniae ATCC 35657 by CLSI M100-S17 protocol based method; assay type: functional
Escherichia coli [6] = assay: Antibacterial activity against wild type Escherichia coli ATCC 25922 in presence of HSA by CLSI M100-S17 protocol based method; assay type: functional
Escherichia coli [7] = assay: Selectivity ratio of MIC for wild type Escherichia coli ATCC 25922 in presence of HSA to MIC for wild type Escherichia coli ATCC 25922; assay type: functional
Mus musculus [8] = assay: Terminal half life in CD1 mouse plasma at 10 mg/kg, iv by LC-MS/MS analysis; assay type: ADME, organism-based; conditions: in vivo
Mus musculus [9] = assay: AUC (0 to 24 hrs) in CD1 mouse plasma at 10 mg/kg, iv by LC-MS/MS analysis; assay type: ADME, organism-based; parameters: time < 24 hr, dose 10 mg/kg, route intravenous; conditions: in vivo
Method in brief: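 CD-1 mice given a single 10 mg/kg iv dose (n = 3), in either 10% DMSO plus 1% Tween 80 in pH 8.0 phosphate buffer or 20% (2-hydroxypropyl)-β-cyclodextrin in pH 4.0 citrate buffer; plasma exposure measured.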

Mus musculus [10] = assay: Volume of distribution at steady state in CD1 mouse plasma at 10 mg/kg, iv by LC-MS/MS analysis; assay type: ADME, organism-based; conditions: in vivo
[11] = Fraction unbound in mouse plasma at 1 uM by equilibrium dialysis method; assay type: ADME, cell-free
Escherichia coli [12] = assay: Antibacterial activity against quinolone resistant Escherichia coli by broth microdilution method; assay type: functional
Method in brief: (§1)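 MICs were determined by CLSI broth methods, except that organisms were grown in brain–heart–infusion medium. The panel comprised wild-type and resistant E. coli and A. baumannii strains, including 12 strains whose details are given by reference.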

Escherichia coli [13] = assay: Antibacterial activity against wild type Escherichia coli by broth microdilution method; assay type: functional; method in brief: as §1
Escherichia coli [14] = assay: Antibacterial activity against beta-lactam resistant Escherichia coli by broth microdilution method; assay type: functional; method in brief: as §1
Escherichia coli [15] = assay: Antibacterial activity against aminoglycoside resistant Escherichia coli by broth microdilution method; assay type: functional; method in brief: as §1
Escherichia coli [16] = assay: Antibacterial activity against multidrug resistant Escherichia coli by broth microdilution method; assay type: functional; method in brief: as §1
Acinetobacter baumannii [17] = assay: Antibacterial activity against wild type Acinetobacter baumannii by broth microdilution method; assay type: functional; method in brief: as §1
Acinetobacter baumannii [18] = assay: Antibacterial activity against aminoglycoside resistant Acinetobacter baumannii by broth microdilution method; assay type: functional; conditions: for MIC50 / MIC90: Acinetobacter baumannii; method in brief: as §1
Acinetobacter baumannii [19] = assay: Antibacterial activity against quinolone resistant Acinetobacter baumannii by broth microdilution method; assay type: functional; conditions: for MIC50 / MIC90: Acinetobacter baumannii; method in brief: as §1
Acinetobacter baumannii [20] = assay: Antibacterial activity against beta-lactam resistant Acinetobacter baumannii by broth microdilution method; assay type: functional; conditions: for MIC50 / MIC90: Acinetobacter baumannii; method in brief: as §1
Acinetobacter baumannii [21] = assay: Antibacterial activity against carbapenem resistant Acinetobacter baumannii by broth microdilution method; assay type: functional; conditions: for MIC50 / MIC90: Acinetobacter baumannii; method in brief: as §1
Acinetobacter baumannii [22] = assay: Antibacterial activity against multidrug resistant Acinetobacter baumannii by broth microdilution method; assay type: functional; conditions: for MIC50 / MIC90: Acinetobacter baumannii; method in brief: as §1
[23] = Escherichia coli, read-out: MIC

CN(C)Cc1cc2cc3c(cc2n1C)OCCc1c-3[nH]c(=O)c(C(=O)O)c1O
2930 ng·h/mL: AUC (Mus musculus [9])
0.25 to 8 µg/mL: MIC (Escherichia coli [12]; [23]) | MIC (Escherichia coli [14]; [23]) | MIC (Escherichia coli [15]; [23]) | MIC (Escherichia coli [16]; [23])
7.6 L/kg: Vdss (Mus musculus [10])
3.9 µg/mL: MIC (Acinetobacter baumannii [5])
3.1 h: beta t1/2 (Mus musculus [8])
2 µg/mL: MIC (Acinetobacter baumannii [4]) | MIC (Escherichia coli [6]) | MIC90 (Escherichia coli [12]; Escherichia coli) | MIC90 (Escherichia coli [13]) | MIC90 (Escherichia coli [14]; Escherichia coli) | MIC90 (Escherichia coli [15]; Escherichia coli) | MIC90 (Escherichia coli [16]; Escherichia coli) | MIC50 (Acinetobacter baumannii [17]) | MIC50 (Acinetobacter baumannii [18]) | MIC50 (Acinetobacter baumannii [19]) | MIC50 (Acinetobacter baumannii [20]) | MIC50 (Acinetobacter baumannii [21]) | MIC50 (Acinetobacter baumannii [22])
1.6 µg/mL: MIC (Escherichia coli [3])
0.21: Fu [11]
0.5 µg/mL: MIC50 (Escherichia coli [12]; Escherichia coli) | MIC50 (Escherichia coli [13]) | MIC50 (Escherichia coli [14]; Escherichia coli) | MIC50 (Escherichia coli [15]; Escherichia coli) | MIC50 (Escherichia coli [16]; Escherichia coli)
2 - 4: Ratio (Escherichia coli [7])
0.25 to 16 µg/mL: MIC (Acinetobacter baumannii [17])
1 µg/mL: MIC (Escherichia coli [1]) | MIC (Escherichia coli [2]) | MIC (Klebsiella pneumoniae)
16 µg/mL: MIC90 (Acinetobacter baumannii [17]) | MIC90 (Acinetobacter baumannii [18]) | MIC90 (Acinetobacter baumannii [19]) | MIC90 (Acinetobacter baumannii [20]) | MIC90 (Acinetobacter baumannii [21]) | MIC90 (Acinetobacter baumannii [22])

C[C@H]1COc2c(N3CCN(C)CC3)c(F)cc3c(=O)c(C(=O)O)cn1c23.C[C@H]1COc2c(N3CCN(C)CC3)c(F)cc3c(=O)c(C(=O)O)cn1c23.O [LEVOFLOXACIN]
0.06 to 64 µg/mL: MIC (Acinetobacter baumannii [18]) | MIC (Acinetobacter baumannii [19]) | MIC (Acinetobacter baumannii [20]) | MIC (Acinetobacter baumannii [21]) | MIC (Acinetobacter baumannii [22])
16 µg/mL: MIC90 (Acinetobacter baumannii [17]) | MIC90 (Acinetobacter baumannii [18]) | MIC90 (Acinetobacter baumannii [19]) | MIC90 (Acinetobacter baumannii [20]) | MIC90 (Acinetobacter baumannii [21]) | MIC90 (Acinetobacter baumannii [22])
0.06 µg/mL: MIC50 (Escherichia coli [12]; Escherichia coli) | MIC50 (Escherichia coli [13]) | MIC50 (Escherichia coli [14]; Escherichia coli) | MIC50 (Escherichia coli [15]; Escherichia coli) | MIC50 (Escherichia coli [16]; Escherichia coli)
32 µg/mL: MIC90 (Escherichia coli [12]; Escherichia coli) | MIC90 (Escherichia coli [13]) | MIC90 (Escherichia coli [14]; Escherichia coli) | MIC90 (Escherichia coli [15]; Escherichia coli) | MIC90 (Escherichia coli [16]; Escherichia coli)
0.015 to 32 µg/mL: MIC (Escherichia coli [12]) | MIC (Escherichia coli [14]) | MIC (Escherichia coli [15]) | MIC (Escherichia coli [16])
2 µg/mL: MIC50 (Acinetobacter baumannii [17]) | MIC50 (Acinetobacter baumannii [18]) | MIC50 (Acinetobacter baumannii [19]) | MIC50 (Acinetobacter baumannii [20]) | MIC50 (Acinetobacter baumannii [21]) | MIC50 (Acinetobacter baumannii [22])
